Source: the M2OR odorant receptor database
Changes are numbered by the printed parent chain.

Key:
Conditions in all cases: stereoisomer not certain
OR8D2 (Homo sapiens) = target: T1, OR8D2 (Homo sapiens) (UniProt Q9GZM6)
T1 sequence (whole entry): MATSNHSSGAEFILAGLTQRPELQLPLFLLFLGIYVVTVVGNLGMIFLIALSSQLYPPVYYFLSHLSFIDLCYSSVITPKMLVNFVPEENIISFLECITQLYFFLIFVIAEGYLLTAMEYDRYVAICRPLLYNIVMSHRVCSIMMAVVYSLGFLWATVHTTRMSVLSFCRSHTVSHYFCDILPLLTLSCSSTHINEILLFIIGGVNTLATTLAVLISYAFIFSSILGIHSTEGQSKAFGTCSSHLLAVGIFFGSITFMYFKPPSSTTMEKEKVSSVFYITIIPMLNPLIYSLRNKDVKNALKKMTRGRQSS
In short: (§1)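 Assay methods differ from source to source, frequently being transient luciferase assays in mammalian cell lines. For each receptor–molecule pair, the label responsive (active) applies when the original authors judged the measured signal statistically different from baseline, and non-responsive (inactive) applies otherwise.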

OR8D4 (Homo sapiens) = target: T2, OR8D4 (Homo sapiens) (UniProt Q8NGM9)
T2 sequence (whole entry): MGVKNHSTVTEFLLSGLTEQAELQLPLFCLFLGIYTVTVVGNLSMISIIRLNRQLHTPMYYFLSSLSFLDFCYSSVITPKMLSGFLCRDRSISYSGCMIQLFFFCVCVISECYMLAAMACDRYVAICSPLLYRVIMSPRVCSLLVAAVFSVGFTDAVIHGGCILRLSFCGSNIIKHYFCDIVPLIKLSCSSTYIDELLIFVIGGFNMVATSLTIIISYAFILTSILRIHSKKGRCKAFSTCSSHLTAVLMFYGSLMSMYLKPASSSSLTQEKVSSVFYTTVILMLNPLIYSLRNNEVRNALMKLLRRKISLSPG
In short: as §1

OR8D4 C120Y R133K = tested on: T3, OR8D4 C120Y R133K
T3 sequence (whole entry): T2 sequence (whole entry) with C120Y, R133K
In short: as §1

OR8G1 (Homo sapiens) = target: T4, OR8G1 (Homo sapiens) (UniProt Q15617)
T4 sequence (whole entry): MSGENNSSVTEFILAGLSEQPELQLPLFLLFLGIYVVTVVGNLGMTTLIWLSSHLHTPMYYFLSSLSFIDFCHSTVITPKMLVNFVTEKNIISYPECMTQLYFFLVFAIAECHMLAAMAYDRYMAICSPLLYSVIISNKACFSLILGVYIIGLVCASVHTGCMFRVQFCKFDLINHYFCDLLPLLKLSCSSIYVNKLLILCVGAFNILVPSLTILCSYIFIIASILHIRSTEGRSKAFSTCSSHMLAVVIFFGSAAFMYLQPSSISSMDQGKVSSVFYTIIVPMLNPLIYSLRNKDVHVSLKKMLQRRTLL
In short: as §1

OR8G5 (Homo sapiens) = target: T5, OR8G5 (Homo sapiens) (UniProt Q8NG78)
T5 sequence (whole entry): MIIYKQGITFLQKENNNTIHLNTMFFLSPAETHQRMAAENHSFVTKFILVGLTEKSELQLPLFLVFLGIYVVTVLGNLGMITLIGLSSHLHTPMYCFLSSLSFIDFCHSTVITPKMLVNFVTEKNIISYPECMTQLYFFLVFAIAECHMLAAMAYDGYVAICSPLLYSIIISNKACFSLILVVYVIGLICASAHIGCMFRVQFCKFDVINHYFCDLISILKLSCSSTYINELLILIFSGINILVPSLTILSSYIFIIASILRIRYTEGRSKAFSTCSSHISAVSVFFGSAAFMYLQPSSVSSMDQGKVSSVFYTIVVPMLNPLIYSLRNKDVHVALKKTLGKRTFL
In short: as §1

OR8H1 (Homo sapiens) = target: T6, OR8H1 (Homo sapiens) (UniProt Q8NGG4)
T6 sequence (whole entry): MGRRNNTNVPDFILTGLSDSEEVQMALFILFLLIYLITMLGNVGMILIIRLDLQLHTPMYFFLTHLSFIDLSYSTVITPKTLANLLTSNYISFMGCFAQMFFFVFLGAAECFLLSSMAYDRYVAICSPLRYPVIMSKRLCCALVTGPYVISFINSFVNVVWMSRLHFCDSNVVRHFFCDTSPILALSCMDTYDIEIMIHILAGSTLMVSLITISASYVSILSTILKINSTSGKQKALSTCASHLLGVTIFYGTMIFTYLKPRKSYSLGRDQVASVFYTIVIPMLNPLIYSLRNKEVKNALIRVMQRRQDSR
In short: as §1

OR8H2 (Homo sapiens) = target: T7, OR8H2 (Homo sapiens) (UniProt Q8N162)
T7 sequence (whole entry): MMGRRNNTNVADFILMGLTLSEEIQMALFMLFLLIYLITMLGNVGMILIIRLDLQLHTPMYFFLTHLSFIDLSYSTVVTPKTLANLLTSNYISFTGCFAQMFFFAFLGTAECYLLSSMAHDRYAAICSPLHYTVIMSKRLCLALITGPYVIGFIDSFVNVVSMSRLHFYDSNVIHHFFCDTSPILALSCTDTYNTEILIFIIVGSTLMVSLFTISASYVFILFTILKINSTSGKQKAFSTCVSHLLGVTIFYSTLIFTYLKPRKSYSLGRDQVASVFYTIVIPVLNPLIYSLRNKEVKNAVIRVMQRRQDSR
In short: as §1

OR8H2 H120Y Y169C V284M = tested on: T8, OR8H2 H120Y Y169C V284M
T8 sequence (whole entry): T7 sequence (whole entry) with H120Y, Y169C, V284M
In short: as §1

OR8H3 (Homo sapiens) = target: T9, OR8H3 (Homo sapiens) (UniProt Q8N146)
T9 sequence (whole entry): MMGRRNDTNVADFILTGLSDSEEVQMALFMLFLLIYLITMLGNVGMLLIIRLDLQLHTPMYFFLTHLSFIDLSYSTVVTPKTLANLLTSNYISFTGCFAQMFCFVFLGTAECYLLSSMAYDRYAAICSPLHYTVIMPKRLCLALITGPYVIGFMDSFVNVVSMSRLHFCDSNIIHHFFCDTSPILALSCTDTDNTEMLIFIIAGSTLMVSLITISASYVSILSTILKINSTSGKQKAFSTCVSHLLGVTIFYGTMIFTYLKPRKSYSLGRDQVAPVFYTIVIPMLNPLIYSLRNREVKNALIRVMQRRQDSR
In short: as §1

OR8H3 = tested on: T10, OR8H3
T10 sequence (whole entry): T9 sequence (whole entry) with P137S
In short: as §1

OR8I2 (Homo sapiens) = target: T11, OR8I2 (Homo sapiens) (UniProt Q8N0Y5)
T11 sequence (whole entry): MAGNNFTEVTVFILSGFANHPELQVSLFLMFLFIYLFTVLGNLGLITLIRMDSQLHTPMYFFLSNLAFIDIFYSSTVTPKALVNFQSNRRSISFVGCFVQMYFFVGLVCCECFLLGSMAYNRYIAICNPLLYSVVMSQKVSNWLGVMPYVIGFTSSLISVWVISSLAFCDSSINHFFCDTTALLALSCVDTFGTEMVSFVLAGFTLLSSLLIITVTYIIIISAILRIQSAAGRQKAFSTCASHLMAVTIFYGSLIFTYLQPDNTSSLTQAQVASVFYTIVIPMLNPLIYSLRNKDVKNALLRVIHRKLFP
In short: as §1

OR8J1 (Homo sapiens) = target: T12, OR8J1 (Homo sapiens) (UniProt Q8NGP2)
T12 sequence (whole entry): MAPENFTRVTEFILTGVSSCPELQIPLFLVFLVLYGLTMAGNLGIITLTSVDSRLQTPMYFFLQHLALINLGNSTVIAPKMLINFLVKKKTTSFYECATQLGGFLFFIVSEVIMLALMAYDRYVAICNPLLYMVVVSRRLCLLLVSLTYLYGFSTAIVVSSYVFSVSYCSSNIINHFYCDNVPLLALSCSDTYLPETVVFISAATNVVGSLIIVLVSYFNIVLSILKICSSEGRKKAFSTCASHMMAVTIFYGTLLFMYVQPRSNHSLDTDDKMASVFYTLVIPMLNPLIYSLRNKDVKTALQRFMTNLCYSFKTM
In short: as §1

OR8J1 = tested on: T13, OR8J1
T13 sequence (whole entry): T12 sequence (whole entry) with Y120C
In short: as §1

OR8J3 (Homo sapiens) = target: T14, OR8J3 (Homo sapiens) (UniProt Q8NGG0)
T14 sequence (whole entry): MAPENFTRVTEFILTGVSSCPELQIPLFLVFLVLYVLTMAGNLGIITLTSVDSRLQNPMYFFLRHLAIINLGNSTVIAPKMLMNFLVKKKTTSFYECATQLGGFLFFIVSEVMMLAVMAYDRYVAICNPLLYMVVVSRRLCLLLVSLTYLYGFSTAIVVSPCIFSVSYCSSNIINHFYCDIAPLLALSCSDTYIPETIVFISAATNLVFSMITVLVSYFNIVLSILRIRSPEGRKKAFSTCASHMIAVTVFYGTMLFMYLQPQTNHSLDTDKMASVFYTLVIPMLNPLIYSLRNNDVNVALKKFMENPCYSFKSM
In short: as §1

OR8J3 E4V = tested on: T15, OR8J3 E4V
T15 sequence (whole entry): T14 sequence (whole entry) with E4V
In short: as §1

OR8K1 (Homo sapiens) = target: T16, OR8K1 (Homo sapiens) (UniProt Q8NGG5)
T16 sequence (whole entry): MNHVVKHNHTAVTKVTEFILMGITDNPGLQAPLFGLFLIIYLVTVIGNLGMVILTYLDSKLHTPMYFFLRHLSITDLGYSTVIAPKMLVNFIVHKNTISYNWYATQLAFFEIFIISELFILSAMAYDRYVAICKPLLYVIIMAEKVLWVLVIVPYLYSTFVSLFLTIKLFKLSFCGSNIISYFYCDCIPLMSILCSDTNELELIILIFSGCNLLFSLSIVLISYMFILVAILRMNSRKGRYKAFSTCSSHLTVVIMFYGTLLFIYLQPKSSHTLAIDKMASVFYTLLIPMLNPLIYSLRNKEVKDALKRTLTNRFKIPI
In short: as §1

OR8K3 (Homo sapiens) = target: T17, OR8K3 (Homo sapiens) (UniProt Q8NH51)
T17 sequence (whole entry): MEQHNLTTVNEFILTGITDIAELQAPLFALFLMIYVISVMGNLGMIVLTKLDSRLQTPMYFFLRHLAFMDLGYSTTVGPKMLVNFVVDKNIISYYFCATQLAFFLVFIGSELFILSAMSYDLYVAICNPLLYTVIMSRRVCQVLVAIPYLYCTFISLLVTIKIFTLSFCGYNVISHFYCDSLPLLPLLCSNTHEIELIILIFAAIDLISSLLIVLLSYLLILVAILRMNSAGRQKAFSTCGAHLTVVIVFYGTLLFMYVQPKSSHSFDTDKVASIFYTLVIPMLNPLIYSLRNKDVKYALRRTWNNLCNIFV
In short: as §1

OR8K5 (Homo sapiens) = target: T18, OR8K5 (Homo sapiens) (UniProt Q8NH50)
T18 sequence (whole entry): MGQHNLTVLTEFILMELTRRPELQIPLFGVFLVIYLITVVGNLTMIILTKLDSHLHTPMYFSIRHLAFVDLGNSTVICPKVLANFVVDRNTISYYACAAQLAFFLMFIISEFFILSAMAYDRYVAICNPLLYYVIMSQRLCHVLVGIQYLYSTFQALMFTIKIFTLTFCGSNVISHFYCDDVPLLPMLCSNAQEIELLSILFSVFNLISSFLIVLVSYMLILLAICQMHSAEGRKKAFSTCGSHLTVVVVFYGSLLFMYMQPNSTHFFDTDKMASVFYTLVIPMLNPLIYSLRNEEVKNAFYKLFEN
In short: as §1

OR8S1 (Homo sapiens) = target: T19, OR8S1 (Homo sapiens) (UniProt Q8NH09)
T19 sequence (whole entry): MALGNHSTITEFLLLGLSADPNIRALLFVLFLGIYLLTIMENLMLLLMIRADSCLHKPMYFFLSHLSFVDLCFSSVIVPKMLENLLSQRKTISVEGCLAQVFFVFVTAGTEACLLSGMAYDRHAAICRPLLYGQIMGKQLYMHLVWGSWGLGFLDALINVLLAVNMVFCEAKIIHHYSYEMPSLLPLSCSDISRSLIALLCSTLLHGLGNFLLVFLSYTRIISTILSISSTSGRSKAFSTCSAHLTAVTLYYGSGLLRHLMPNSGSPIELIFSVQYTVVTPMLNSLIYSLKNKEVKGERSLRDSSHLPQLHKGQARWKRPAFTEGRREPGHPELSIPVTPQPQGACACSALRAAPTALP
In short: as §1

OR8J2 (Homo sapiens) = OR8J2 (Homo sapiens) (UniProt Q8NGG1)
OR8J2 (Homo sapiens), sequence (Q8NGG1 whole entry): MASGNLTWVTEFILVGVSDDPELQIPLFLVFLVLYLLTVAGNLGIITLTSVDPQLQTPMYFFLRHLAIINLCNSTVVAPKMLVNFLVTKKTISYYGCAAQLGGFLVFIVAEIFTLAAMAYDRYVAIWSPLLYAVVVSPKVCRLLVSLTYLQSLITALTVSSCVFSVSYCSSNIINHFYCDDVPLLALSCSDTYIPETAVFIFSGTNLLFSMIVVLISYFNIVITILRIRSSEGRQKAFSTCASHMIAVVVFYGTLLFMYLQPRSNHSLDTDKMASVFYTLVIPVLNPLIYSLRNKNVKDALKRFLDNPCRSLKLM
In short: as §1

Measured: odorant receptor agonist call

CCC1OC(=O)C(O)=C1C (stereo not given)
not listed: OR8J2 (Homo sapiens)
inactive: all other assays above

CCCCC(S)C(C)CO (stereo not given)
not listed: OR8D4 C120Y R133K | OR8H2 H120Y Y169C V284M | OR8H3 | OR8J1 | OR8J3 E4V | OR8J2 (Homo sapiens)
inactive: all other assays above

CCCC(S)CCOC(C)=O (stereo not given)
not listed: OR8J2 (Homo sapiens)
inactive: all other assays above

CC1CCCCCCCCCCCCC(=O)C1 (stereo not given)
not listed: OR8D4 C120Y R133K | OR8H2 H120Y Y169C V284M | OR8H3 | OR8J1 | OR8J3 E4V
inactive: all other assays above

CC(=O)c1c(C)c([N+](=O)[O-])c(C(C)(C)C)c([N+](=O)[O-])c1C
not listed: OR8D4 C120Y R133K | OR8H2 H120Y Y169C V284M | OR8H3 | OR8J1 | OR8J3 E4V
inactive: all other assays above

CCCCCC(=O)C(C)C(C)=O (stereo not given)
not listed: OR8D4 C120Y R133K | OR8H2 H120Y Y169C V284M | OR8H3 | OR8J1 | OR8J3 E4V | OR8J2 (Homo sapiens)
inactive: all other assays above

O=C1CCOc2ccccc21
inactive: OR8K5 (Homo sapiens)

CC1=C(O)C(=O)OC1C (stereo not given)
not listed: OR8J2 (Homo sapiens)
inactive: all other assays above

CCCCCC(S)C(C)CO (stereo not given)
not listed: OR8D4 C120Y R133K | OR8H2 H120Y Y169C V284M | OR8H3 | OR8J1 | OR8J3 E4V | OR8J2 (Homo sapiens)
inactive: all other assays above
